Source: ChEMBL document CHEMBL3286330, “Multivalent design of long-acting β(2)-adrenoceptor agonists incorporating biarylamines” (Bioorg Med Chem Lett, 2014)
Activity calls are given as the source filed them. No cut-off for these calls is given here.

species on record: Homo sapiens; assay: Selectivity ratio EC50 for human beta2 receptor to EC50 for human beta1 receptor
Procedure, shortened: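 cAMP accumulation in whole cells overexpressing cloned human β2- or β1-adrenoceptor, measured by homogeneous radioimmunoassay. Selectivity is the ratio of agonist EC50s, β1 EC50/β2 EC50.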

Structure (SMILES) | Ratio EC50
COc1ccc(Nc2ccc(CCNC[C@H](O)c3ccc(O)c4[nH]c(=O)ccc34)cc2)cc1-c1ccccc1 | 56
COc1ccc(Nc2ccc(CCNC[C@H](O)c3ccc(O)c(NC=O)c3)cc2)cc1-c1ccccc1 | 75

molecular target: T1, Beta-1 adrenergic receptor (Homo sapiens, UniProt P08588); assay: Displacement of [3H]dihydroalprenolol from beta1 receptor (unknown origin) by liquid scintillation counting and cell based assay
T1 sequence (P08588 whole entry): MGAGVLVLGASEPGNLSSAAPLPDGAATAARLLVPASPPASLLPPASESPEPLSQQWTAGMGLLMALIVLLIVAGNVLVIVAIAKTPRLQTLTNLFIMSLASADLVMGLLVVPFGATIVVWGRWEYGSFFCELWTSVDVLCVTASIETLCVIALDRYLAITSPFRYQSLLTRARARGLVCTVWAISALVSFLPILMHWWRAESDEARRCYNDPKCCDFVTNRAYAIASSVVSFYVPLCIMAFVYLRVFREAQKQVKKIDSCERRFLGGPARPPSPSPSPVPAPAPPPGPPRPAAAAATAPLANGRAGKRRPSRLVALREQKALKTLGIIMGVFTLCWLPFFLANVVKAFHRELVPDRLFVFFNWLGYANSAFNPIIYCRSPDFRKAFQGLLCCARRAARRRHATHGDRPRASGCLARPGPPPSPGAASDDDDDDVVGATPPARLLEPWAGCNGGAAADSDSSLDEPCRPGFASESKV

Structure (SMILES) | Ki
COc1ccc(CN2CCN(c3ccc(CCNCC(O)c4ccc(O)c(CO)c4)cc3)CC2)cc1 (racemic) | > 10000 nM
CSc1ccc(Nc2ccc(CCNCC(O)c3ccc(O)c(CO)c3)cc2)cc1 (racemic) | 7940 nM
O=CNc1cc([C@@H](O)CNCCc2ccc(NC[C@H](O)c3ccccc3)cc2)ccc1O [MILVETEROL] | 10000 nM
OCc1cc(C(O)CNCCc2ccc(Nc3ccc4ccccc4c3)cc2)ccc1O (racemic) | 12600 nM
OCc1cc(C(O)CNCCc2ccc(N3CCC(c4ccccc4)CC3)cc2)ccc1O (racemic) | > 10000 nM
O=C(Cc1ccccc1)NC1CCN(c2ccc(CCNCC(O)c3ccc(O)c(CO)c3)cc2)CC1 (racemic) | > 10000 nM
COC(=O)c1ccc(Nc2ccc(CCNCC(O)c3ccc(O)c(CO)c3)cc2)cc1 (racemic) | 10000 nM
OCc1cc(C(O)CNCCc2ccc(N3CCC(CCCc4ccccc4)CC3)cc2)ccc1O (racemic) | 126000 nM
OCc1cc(C(O)CNCCc2ccc(Nc3ccc(-c4ccccc4)cc3)cc2)ccc1O (racemic) | 12600 nM
OCc1cc(C(O)CNCCc2ccc(Nc3ccc(O)cc3)cc2)ccc1O (racemic) | 39800 nM
OCc1cc(C(O)CNCCc2ccc(Nc3cccc(-c4ccccc4)c3)cc2)ccc1O (racemic) | 12600 nM
OCc1cc(C(O)CNCCc2ccc(Br)cc2)ccc1O (racemic) | > 10000 nM
OCc1cc(C(O)CNCCc2ccc(NCc3ccc(Cl)c(Cl)c3)cc2)ccc1O (racemic) | > 10000 nM

molecular target: Beta-3 adrenergic receptor (Homo sapiens, UniProt P13945); assay: Agonist activity at human recombinant beta3 receptor assessed as cAMP accumulation by radioimmunoassay and cell based assay
Sequence (P13945 whole entry): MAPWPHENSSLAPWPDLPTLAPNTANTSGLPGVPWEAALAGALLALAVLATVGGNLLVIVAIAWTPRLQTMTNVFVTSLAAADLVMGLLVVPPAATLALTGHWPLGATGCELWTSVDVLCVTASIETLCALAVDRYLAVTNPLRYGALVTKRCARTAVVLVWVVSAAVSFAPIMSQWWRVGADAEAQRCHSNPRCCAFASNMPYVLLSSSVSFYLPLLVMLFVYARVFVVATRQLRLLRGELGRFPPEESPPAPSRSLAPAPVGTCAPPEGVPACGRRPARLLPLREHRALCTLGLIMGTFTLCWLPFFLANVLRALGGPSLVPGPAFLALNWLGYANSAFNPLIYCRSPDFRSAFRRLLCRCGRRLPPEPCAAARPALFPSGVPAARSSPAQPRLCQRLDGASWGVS

Structure (SMILES) | EC50
COc1ccc(Nc2ccc(CCNC[C@H](O)c3ccc(O)c4[nH]c(=O)ccc34)cc2)cc1-c1ccccc1 | 12.6 nM
COc1ccc(Nc2ccc(CCNC[C@H](O)c3ccc(O)c(NC=O)c3)cc2)cc1-c1ccccc1 | 3.16 nM

molecular target: T2, Beta-2 adrenergic receptor (Homo sapiens, UniProt P07550); assay: Displacement of [3H]dihydroalprenolol from beta2 receptor (unknown origin) by liquid scintillation counting and cell based assay
T2 sequence (P07550 whole entry): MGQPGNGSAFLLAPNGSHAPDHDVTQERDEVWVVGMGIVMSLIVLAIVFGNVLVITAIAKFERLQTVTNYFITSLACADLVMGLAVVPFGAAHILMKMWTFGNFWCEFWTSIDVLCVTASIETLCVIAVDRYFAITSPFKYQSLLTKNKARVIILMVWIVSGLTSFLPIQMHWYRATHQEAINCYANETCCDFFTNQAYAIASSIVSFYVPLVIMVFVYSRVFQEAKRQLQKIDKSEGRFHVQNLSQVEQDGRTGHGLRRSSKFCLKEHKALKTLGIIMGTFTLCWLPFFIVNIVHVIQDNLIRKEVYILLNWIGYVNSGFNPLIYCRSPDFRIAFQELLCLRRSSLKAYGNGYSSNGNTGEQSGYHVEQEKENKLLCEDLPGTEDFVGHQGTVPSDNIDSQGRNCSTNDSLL

Structure (SMILES) | Ki
COc1ccc(CN2CCN(c3ccc(CCNCC(O)c4ccc(O)c(CO)c4)cc3)CC2)cc1 (racemic) | > 10000 nM
CSc1ccc(Nc2ccc(CCNCC(O)c3ccc(O)c(CO)c3)cc2)cc1 (racemic) | 79.4 nM
O=CNc1cc([C@@H](O)CNCCc2ccc(NC[C@H](O)c3ccccc3)cc2)ccc1O [MILVETEROL] | 3.16 nM
OCc1cc(C(O)CNCCc2ccc(Nc3ccc4ccccc4c3)cc2)ccc1O (racemic) | 316 nM
OCc1cc(C(O)CNCCc2ccc(N3CCC(c4ccccc4)CC3)cc2)ccc1O (racemic) | 12600 nM
O=C(Cc1ccccc1)NC1CCN(c2ccc(CCNCC(O)c3ccc(O)c(CO)c3)cc2)CC1 (racemic) | > 10000 nM
COC(=O)c1ccc(Nc2ccc(CCNCC(O)c3ccc(O)c(CO)c3)cc2)cc1 (racemic) | 251 nM
OCc1cc(C(O)CNCCc2ccc(N3CCC(CCCc4ccccc4)CC3)cc2)ccc1O (racemic) | 200000 nM
OCc1cc(C(O)CNCCc2ccc(Nc3ccc(-c4ccccc4)cc3)cc2)ccc1O (racemic) | 316 nM
OCc1cc(C(O)CNCCc2ccc(Nc3ccc(O)cc3)cc2)ccc1O (racemic) | 1580 nM
OCc1cc(C(O)CNCCc2ccc(Nc3cccc(-c4ccccc4)c3)cc2)ccc1O (racemic) | 316 nM
OCc1cc(C(O)CNCCc2ccc(Br)cc2)ccc1O (racemic) | 31600 nM
OCc1cc(C(O)CNCCc2ccc(NCc3ccc(Cl)c(Cl)c3)cc2)ccc1O (racemic) | > 10000 nM

tested on: Cavia porcellus; assay: Inhibition of acetylcholine-induced bronchoconstriction in male guinea pig assessed as pulmonary resistance administered via nebulization for 10 mins measured after 72 hrs by plethysmograph; type: functional, organism-based
Procedure, shortened: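 Guinea pigs dosed by nebulizer, 72 h before measurement. Pulmonary resistance measured in anesthetized, spontaneously breathing animals by head-out plethysmograph. Bronchoconstriction induced by increasing intravenous acetylcholine doses; PD2 is the ACh dose that doubles baseline resistance.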

Structure (SMILES) | inhibition
COc1ccc(Nc2ccc(CCNC[C@H](O)c3ccc(O)c4[nH]c(=O)ccc34)cc2)cc1-c1ccccc1 | Dose-dependent effect

tested on: Cavia porcellus; assay: Inhibition of acetylcholine-induced bronchoconstriction in male guinea pig assessed as pulmonary resistance at 1 -100 ug/ml administered via nebulization for 10 mins measured after 1.5 hrs by plethysmograph; type: functional, organism-based

Structure (SMILES) | inhibition
COc1ccc(Nc2ccc(CCNC[C@H](O)c3ccc(O)c4[nH]c(=O)ccc34)cc2)cc1-c1ccccc1 | Active

species on record: Homo sapiens; assay: Selectivity ratio EC50 for human beta2 receptor to EC50 for human beta3 receptor
Procedure, shortened: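 cAMP accumulation in whole cells overexpressing cloned human β-adrenoceptor subtypes, measured by homogeneous radioimmunoassay (Flashplate). Reported as pEC50. Functional selectivity is the ratio of EC50 values (β3 EC50/β2 EC50 for β3; β1 EC50/β2 EC50 for β1).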

Structure (SMILES) | Ratio EC50
COc1ccc(Nc2ccc(CCNC[C@H](O)c3ccc(O)c4[nH]c(=O)ccc34)cc2)cc1-c1ccccc1 | 100
COc1ccc(Nc2ccc(CCNC[C@H](O)c3ccc(O)c(NC=O)c3)cc2)cc1-c1ccccc1 | 26

molecular target: T3, Beta-2 adrenergic receptor (Cavia porcellus, UniProt Q8K4Z4); assay: Agonist activity at beta2 receptor in guinea pig trachea assessed as slow onset of inhibition of electrically stimulated contraction
T3 sequence (Q8K4Z4 whole entry): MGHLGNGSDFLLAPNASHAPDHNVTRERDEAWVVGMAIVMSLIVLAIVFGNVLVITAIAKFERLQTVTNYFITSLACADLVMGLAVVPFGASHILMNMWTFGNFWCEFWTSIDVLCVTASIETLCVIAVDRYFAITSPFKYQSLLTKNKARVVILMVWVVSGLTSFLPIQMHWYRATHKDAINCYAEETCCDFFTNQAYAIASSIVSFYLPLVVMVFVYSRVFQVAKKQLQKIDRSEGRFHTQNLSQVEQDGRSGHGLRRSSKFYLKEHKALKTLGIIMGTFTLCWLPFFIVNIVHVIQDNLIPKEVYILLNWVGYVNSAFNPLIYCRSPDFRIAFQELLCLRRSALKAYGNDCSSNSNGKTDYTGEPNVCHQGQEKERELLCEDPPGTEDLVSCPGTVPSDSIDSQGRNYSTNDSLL
Procedure, shortened: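 Guinea pigs pretreated with 6-hydroxy-dopamine (200 mg/kg i.p.) 24 h before. Opened 5 mm tracheal rings between platinum electrodes in normal-K+ (4.7 mM) Krebs at 37 °C with 10 µM indomethacin, 1 µM choline, 3 µM guanethidine. Field stimulation: 9 V, 10 Hz, 1 ms pulses, 10 s train every 100 s. Resting tension 1 g, 1 h equilibration. Onset is the time to maximum effect at an EC80 concentration; slow is >30 min.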

Structure (SMILES) | EC50
COc1ccc(Nc2ccc(CCNC[C@H](O)c3ccc(O)c4[nH]c(=O)ccc34)cc2)cc1-c1ccccc1 | 2 nM
COc1ccc(Nc2ccc(CCNC[C@H](O)c3ccc(O)c(NC=O)c3)cc2)cc1-c1ccccc1 | 12.6 nM

molecular target: T2, Beta-2 adrenergic receptor; assay: Agonist activity at human recombinant beta2 receptor assessed as cAMP accumulation by radioimmunoassay and cell based assay; type: functional

Structure (SMILES) | EC50
COc1ccc(CN2CCN(c3ccc(CCNCC(O)c4ccc(O)c(CO)c4)cc3)CC2)cc1 (racemic) | 631 nM
CSc1ccc(Nc2ccc(CCNCC(O)c3ccc(O)c(CO)c3)cc2)cc1 (racemic) | 2.51 nM
OCc1cc(C(O)CNCCc2ccc(Nc3ccc4ccccc4c3)cc2)ccc1O (racemic) | 2.51 nM
OCc1cc(C(O)CNCCc2ccc(N3CCC(c4ccccc4)CC3)cc2)ccc1O (racemic) | 398 nM
O=C(Cc1ccccc1)NC1CCN(c2ccc(CCNCC(O)c3ccc(O)c(CO)c3)cc2)CC1 (racemic) | 1000 nM
COC(=O)c1ccc(Nc2ccc(CCNCC(O)c3ccc(O)c(CO)c3)cc2)cc1 (racemic) | 6.31 nM
OCc1cc(C(O)CNCCc2ccc(N3CCC(CCCc4ccccc4)CC3)cc2)ccc1O (racemic) | 1580 nM
OCc1cc(C(O)CNCCc2ccc(Nc3ccc(-c4ccccc4)cc3)cc2)ccc1O (racemic) | 7.94 nM
OCc1cc(C(O)CNCCc2ccc(Nc3ccc(O)cc3)cc2)ccc1O (racemic) | 200 nM
COc1ccc(Nc2ccc(CCNC[C@H](O)c3ccc(O)c4[nH]c(=O)ccc34)cc2)cc1-c1ccccc1 | 0.126 nM
OCc1cc(C(O)CNCCc2ccc(Nc3cccc(-c4ccccc4)c3)cc2)ccc1O (racemic) | 2 nM
OCc1cc(C(O)CNCCc2ccc(Br)cc2)ccc1O (racemic) | 25.1 nM
OCc1cc(C(O)CNCCc2ccc(NCc3ccc(Cl)c(Cl)c3)cc2)ccc1O (racemic) | 1580 nM
COc1ccc(Nc2ccc(CCNC[C@H](O)c3ccc(O)c(NC=O)c3)cc2)cc1-c1ccccc1 | 0.126 nM

species on record: Homo sapiens; assay: Selectivity ratio Ki for beta1 receptor (unknown origin) to Ki for beta2 receptor (unknown origin)

Structure (SMILES) | Ratio Ki
CSc1ccc(Nc2ccc(CCNCC(O)c3ccc(O)c(CO)c3)cc2)cc1 (racemic) | 81
O=CNc1cc([C@@H](O)CNCCc2ccc(NC[C@H](O)c3ccccc3)cc2)ccc1O [MILVETEROL] | 3030
OCc1cc(C(O)CNCCc2ccc(Nc3ccc4ccccc4c3)cc2)ccc1O (racemic) | 34
COC(=O)c1ccc(Nc2ccc(CCNCC(O)c3ccc(O)c(CO)c3)cc2)cc1 (racemic) | 36
OCc1cc(C(O)CNCCc2ccc(N3CCC(CCCc4ccccc4)CC3)cc2)ccc1O (racemic) | 0.6
OCc1cc(C(O)CNCCc2ccc(Nc3ccc(-c4ccccc4)cc3)cc2)ccc1O (racemic) | 36
OCc1cc(C(O)CNCCc2ccc(Nc3ccc(O)cc3)cc2)ccc1O (racemic) | 23
OCc1cc(C(O)CNCCc2ccc(Nc3cccc(-c4ccccc4)c3)cc2)ccc1O (racemic) | 40

molecular target: T1, Beta-1 adrenergic receptor; assay: Agonist activity at human recombinant beta1 receptor assessed as cAMP accumulation by radioimmunoassay and cell based assay

Structure (SMILES) | EC50
COc1ccc(Nc2ccc(CCNC[C@H](O)c3ccc(O)c4[nH]c(=O)ccc34)cc2)cc1-c1ccccc1 | 7.94 nM
COc1ccc(Nc2ccc(CCNC[C@H](O)c3ccc(O)c(NC=O)c3)cc2)cc1-c1ccccc1 | 10 nM

molecular target: T3, Beta-2 adrenergic receptor; assay: Agonist activity at beta2 receptor in guinea pig trachea assessed as fast onset of inhibition of electrically stimulated contraction

Structure (SMILES) | EC50
O=CNc1cc([C@@H](O)CNCCc2ccc(NC[C@H](O)c3ccccc3)cc2)ccc1O [MILVETEROL] | 0.0501 nM

molecular target: T2, Beta-2 adrenergic receptor; assay: Agonist activity at human beta2 receptor in BEAS-2B cells assessed as cAMP accumulation by radioimmunoassay; type: functional, cell-based

Structure (SMILES) | EC50
COc1ccc(Nc2ccc(CCNC[C@H](O)c3ccc(O)c4[nH]c(=O)ccc34)cc2)cc1-c1ccccc1 | 0.398 nM
COc1ccc(Nc2ccc(CCNC[C@H](O)c3ccc(O)c(NC=O)c3)cc2)cc1-c1ccccc1 | 0.794 nM
